Columns and labels:
Rattus norvegicus [1] = species: Rattus norvegicus; experiment: Inhibitory activity against ATP receptor in isolated perfused rat heart
Rattus norvegicus [2] = species: Rattus norvegicus; experiment: Glucose oxidation was measured using [C14] Glucose in perfusing rat heart; assay type: functional
Procedure, shortened: (§1)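 Isolated, spontaneously beating rat hearts under aerobic perfusion for 60 min. Test agents perfused at 1 mM, DCA positive control at 3 mM, untreated controls; n = 6 hearts per group. [3H]-palmitate and [14C]-glucose perfused together to measure fatty acid and glucose oxidation simultaneously.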

Rattus norvegicus [3] = species: Rattus norvegicus; experiment: Fatty acid oxidation was measured using [3H]- palmitate in perfusing rat heart; assay type: functional; procedure, shortened: as §1
Rattus norvegicus [4] = experiment: Ability of compound to reduce the infarct size in rat administered via bolus at 0.02 mmol/kg; assay type: functional
Procedure, shortened: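 Male Wistar rats, carotid artery and jugular vein cannulated, LAD snare placed, 30 min stabilization. Bolus injection 0.02 mmol/kg given 5 min before LAD occlusion; saline infusion controls. 25 min ischemia, 2 h reperfusion. Area at risk delineated with Evans blue (2% w/v). AR pieces stained with NBT (0.5 mg/mL) for 40 min at 37 °C. Infarct size expressed as % of AR.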

| Compound | Activity (Rattus norvegicus [1]) [µM] | Activity (Rattus norvegicus [2]) | Activity (Rattus norvegicus [3]) | Reduction (Rattus norvegicus [4]) [%] |
| --- | --- | --- | --- | --- |
| Cc1ncc(COP(=O)(O)O)c(C=O)c1O [PYRIDOXAL PHOSPHATE ANHYDROUS] | 10 | 2253 | 398 | 33 |
| Cc1ncc(C(O)P(=O)(O)O)c(O)c1O (centres undefined) | – | – | – | 19 |
| Cc1ncc(CP(=O)(O)O)c(O)c1O | – | – | – | 20 |
| Cc1ncc2c(c1O)COC2(O)C(F)(F)P(=O)(O)O (centres undefined) | – | 2339 | 414 | 46 |
